Screens (PubChem BioAssay)
Hits are enriched below; roughly 2.6% of the tested compounds scored in any of these assays.
T cruzi inh: blocks replication of Trypanosoma cruzi; 300,000 tested, 1.4% active; inhibition, % (no concentration beside the values); T. cruzi beta-gal in NIH3T3, luminescence, 90 h; AID 1885;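 active = mean inhibition across valid replicates above about 55%, limit read from the data; inconclusive = mean below that limit but half or more replicates reach it; inactive = mean below it, under half of replicates reach it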;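 note: signal also drops with host cell toxicity which is not excluded here; 0% = plate median of DMSO wells and 100% = zero luminescence signal; higher percent means less beta-gal luminescence so fewer parasites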
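System – NIH/3T3 host cells with β-galactosidase reporter T. cruzi · Doses – single 50 nL compound addition per well in DMSO · Reagent – 5000 T. cruzi trypomastigotes/well · Medium – Low-serum DMEM with 2% FBS · Timing – ≥90 h infection period, 3 h prior cell attachment · Evaluation – parasite load inhibition, % · Technique – GalScreen luminescence, 60 min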
CHT allo act: human CHT allosteric activation | 310,000 tested, 0.49% active | AID 488977 | B-score at 10 µM | Q9GZV3 | CHT-expressing cells, membrane potential dye, choline EC20; stronger effect = higher value; LV-AA mutant CHT in HEK293 cells;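 active = initial fluorescence not abnormally high and integrated response B-score, plate-corrected, over 3 SD above library mean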
Target sequence (Q9GZV3 whole entry, looked up): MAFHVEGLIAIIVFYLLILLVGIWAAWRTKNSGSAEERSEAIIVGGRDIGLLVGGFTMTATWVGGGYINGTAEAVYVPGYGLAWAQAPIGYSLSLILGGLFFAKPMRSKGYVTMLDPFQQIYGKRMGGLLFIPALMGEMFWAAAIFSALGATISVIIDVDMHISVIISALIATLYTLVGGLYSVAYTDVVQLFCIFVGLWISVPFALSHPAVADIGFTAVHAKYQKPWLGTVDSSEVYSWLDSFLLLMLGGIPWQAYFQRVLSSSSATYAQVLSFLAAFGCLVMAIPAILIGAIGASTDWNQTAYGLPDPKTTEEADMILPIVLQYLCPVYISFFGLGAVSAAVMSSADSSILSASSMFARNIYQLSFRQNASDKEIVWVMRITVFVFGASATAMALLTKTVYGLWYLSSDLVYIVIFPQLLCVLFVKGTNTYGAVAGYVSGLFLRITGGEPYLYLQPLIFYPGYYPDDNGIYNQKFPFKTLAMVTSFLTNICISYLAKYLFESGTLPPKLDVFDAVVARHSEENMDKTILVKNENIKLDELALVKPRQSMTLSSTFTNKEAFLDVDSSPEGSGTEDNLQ
PolyA inh: blocks polyadenylation in yeast reporter cells; S. cerevisiae SKY197-pL101 polyadenylation reporter, beta-gal luminescence; efflux-impaired pdr1/pdr3 knockout yeast; score 100 = 6 SD above DMSO; activity score, % at 12 µM; 300,000 tested, 0.02% active; AID 1875;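 active = lowest replicate activity score at least 50, where 100 means six control SD above control mean; inconclusive = lowest score under 50 but half or more replicates reach 50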;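 note: yeast exposed to compound for 9 h at 30 °C; higher score means more reporter readthrough which indicates perturbed polyadenylation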
CHT inh: inhibits the human high affinity choline transporter. Q9GZV3. CHT-expressing cells, membrane potential dye, choline response; stronger effect = lower value. B-score at 10 µM. 310,000 tested, 0.86% active;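 active = B-score over 3 SD under the library average, and starting fluorescence ratio not unusually high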;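 note: choline stimulus applied at its EC90 after an EC20 pre-addition; B-score computed on integrated fluorescence ratio after choline addition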
* hit, by the source's call.

What do the screens show for `C/C(=N\Nc1nc2ccccc2[nH]1)c1ccccn1`?
T cruzi inh: 42; CHT allo act: inactive; PolyA inh: -11; CHT inh: inactive

What do the screens show for `C/C(Cn1cnc([N+](=O)[O-])n1)=N/NC(=O)COc1c(Cl)cc(Cl)cc1Cl`?
T cruzi inh: 62*; CHT allo act: inactive; PolyA inh: -1; CHT inh: inactive

How did Cc1nnc(SCC(=O)NC(C)(C)C)n1NCc1c(F)cccc1Cl do in these assays?
T cruzi inh: -15; CHT allo act: inactive; PolyA inh: -1; CHT inh: inactive

Results for CCN(Cc1ccc(O)cc1)CC1CCCN(CCc2cccc(F)c2)C1 (stereo not given) ?
T cruzi inh: 61*; CHT allo act: inactive; PolyA inh: 2; CHT inh: inactive

What do the screens show for `Cc1ccc(NC(=O)Nc2cccc([N+](=O)[O-])c2)cc1F`?
T cruzi inh: 55*; CHT allo act: inactive; PolyA inh: -4; CHT inh: inactive

Results for CC(=O)c1cccc(CN2CCC(CO)(CCOc3ccccc3)CC2)c1 ?
T cruzi inh: -2; CHT allo act: inactive; PolyA inh: 7; CHT inh: inactive

Results for COc1cccc2sc(Nc3nc(-c4ccncc4)cs3)nc12 ?
T cruzi inh: 76*; CHT allo act: inactive; PolyA inh: -21; CHT inh: inactive

What do the screens show for `Cc1ccc2c(c1)C1CN(C)CCC1N2C(=S)NC(=O)c1ccc(Br)cc1` (stereo not given)?
T cruzi inh: 64*; CHT allo act: inactive; PolyA inh: -14; CHT inh: inactive

How did O=C(O)CCn1c2c(c3ccccc31)CCCC2 do in these assays?
T cruzi inh: -13; CHT allo act: inactive; PolyA inh: -16; CHT inh: inactive

Results for c1ccc(CSc2ccc(-c3ccccn3)nn2)cc1 ?
T cruzi inh: 58*; CHT allo act: inactive; PolyA inh: -21; CHT inh: inactive

How did Cc1cc(NS(=O)(=O)c2ccc(NC(=O)CCCOc3cccc(C)c3C)cc2)no1 do in these assays?
T cruzi inh: -3; CHT allo act: inactive; PolyA inh: 8; CHT inh: inactive

Results for CN(Cc1ccc(Cl)cc1Cl)C(=O)c1cccc(S(=O)(=O)N2CCN(c3ccccc3)CC2)c1 ?
T cruzi inh: 60*; CHT allo act: inactive; PolyA inh: -14; CHT inh: inactive

What do the screens show for `CC(=O)Nc1ccc(OS(=O)(=O)c2ccc(Cl)cc2)cc1`?
T cruzi inh: -1; CHT allo act: inactive; PolyA inh: -3; CHT inh: inactive

How did CCN(CC)CCNC(=O)c1ccc(NC(=O)c2cn(-c3ccccc3)nc2-c2cccs2)cc1 do in these assays?
T cruzi inh: 46; CHT allo act: inactive; PolyA inh: 5; CHT inh: inactive

Results for CC1CCc2c(sc(NC(=O)Cn3cnc([N+](=O)[O-])n3)c2C(N)=O)C1 (stereo not given) ?
T cruzi inh: 68*; CHT allo act: inactive; PolyA inh: 10; CHT inh: inactive

Results for Cc1ccc(-c2ccc(/C=N/NC(=O)CN3CCCC3)o2)cc1Cl ?
T cruzi inh: -11; CHT allo act: inactive; PolyA inh: -10; CHT inh: inactive

How did CCOC(=O)c1oc2ccc(CNC3CCCCC3)c(Cl)c2c1C do in these assays?
T cruzi inh: 74*; CHT allo act: inactive; PolyA inh: 11; CHT inh: inactive

How did O=C1C(Nc2ccccc2)=C(N2CCCCC2)C(=O)c2ccccc21 do in these assays?
T cruzi inh: 48; CHT allo act: inactive; PolyA inh: 2; CHT inh: inactive

What do the screens show for `c1cc2c3c(cccc3c1)NC1(CCC3(CC1)Nc1cccc4cccc(c14)N3)N2`?
T cruzi inh: 59*; CHT allo act: inactive; PolyA inh: 6; CHT inh: inactive

What do the screens show for `COc1cccc(CC2(CO)CCCN(C/C=C/c3ccccc3OC)C2)c1` (stereo not given)?
T cruzi inh: 63*; CHT allo act: inactive; PolyA inh: 16; CHT inh: inactive

Results for O=C(N/N=C/c1cc(Br)ccc1O)C(=O)Nc1ccccc1OC(F)(F)C(F)F ?
T cruzi inh: 57*; CHT allo act: inactive; PolyA inh: 1; CHT inh: inactive

Results for COc1ccc2[nH]c3c(NCCC4=CCCCC4)ncnc3c2c1 ?
T cruzi inh: 87*; PolyA inh: 10

How did CC(NC(=O)COc1ccc(Br)cc1)C1CCCO1 (stereo not given) do in these assays?
T cruzi inh: -1; CHT allo act: inactive; PolyA inh: 1; CHT inh: inactive

Results for COc1ccc(S(=O)(=O)/N=C2/NC(=O)/C(=C\c3cc(OC)c(OC)cc3[N+](=O)[O-])S2)cc1 ?
T cruzi inh: -3; CHT allo act: inactive; PolyA inh: 8; CHT inh: inactive

What do the screens show for `N#CC1=C(N)NC(SCc2ccc(Br)cc2)=C(C#N)C12CCCCC2`?
T cruzi inh: 66*; CHT allo act: inactive; PolyA inh: 0; CHT inh: inactive

Results for Cn1c(/C=N/Nc2nc3ccccc3[nH]2)nc2ccccc21 ?
T cruzi inh: 51; CHT allo act: inactive; PolyA inh: -7; CHT inh: inactive

Results for Cc1nc(SCC(=O)N2CCCCCC2)[nH]c(=O)c1C ?
T cruzi inh: -6; CHT allo act: inactive; PolyA inh: -22; CHT inh: inactive

How did Cc1cccc(CC(=O)NCC2CCCCC2)c1 do in these assays?
T cruzi inh: -6; CHT allo act: inactive; PolyA inh: -14; CHT inh: inactive

What do the screens show for `CCCCCC(=O)Nc1ccccc1N1CCOCC1`?
T cruzi inh: -11; CHT allo act: inactive; PolyA inh: 15; CHT inh: inactive

How did CCS(=O)(=O)c1nc(S(=O)(=O)c2ccc(C)cc2)c(N2CCC3(CC2)OCCO3)s1 do in these assays?
T cruzi inh: -2; CHT allo act: inactive; PolyA inh: -4; CHT inh: inactive

Results for Cc1ccc(CSc2nnc(-c3ccc4c(c3)OCO4)o2)cc1 ?
T cruzi inh: 3; CHT allo act: inactive; PolyA inh: 14; CHT inh: inactive

Results for Nc1nc2ccccc2n1CCOc1ccccc1Cl ?
T cruzi inh: 36; CHT allo act: inactive; PolyA inh: 7; CHT inh: -14*

Results for CN(C)CCn1c(=O)n(Cc2ccco2)c(=O)c2c3c(sc21)CCCCC3 ?
T cruzi inh: 55*; CHT allo act: inactive; PolyA inh: 4; CHT inh: inactive

Results for CC(C)Oc1ccc(CNC(=O)CC(c2ccccc2)c2cc(Cl)ccc2O)cc1 (stereo not given) ?
T cruzi inh: 56*; CHT allo act: inactive; PolyA inh: -13; CHT inh: inactive
